ChEMBL document CHEMBL2146414, “Lignan derivatives from Krameria lappacea roots inhibit acute inflammation in vivo and pro-inflammatory mediators in vitro” (J Nat Prod, 2011)
pIC50: −log10 of the molar value. The source made the active and inactive calls. The calls are words filed in the database; no cut-off is given here.

Columns and labels:
[1] = system: Mus musculus; test: Antiinflammatory activity in CD1 mouse ear dermatitis model assessed as inhibition of Croton oil-induced ear edema at 0.10 umol administered topically per cm'2 of ear measured after induction of dermatitis relative to untreated control; assay type: functional
How it was run: (§1)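 Male CD-1 mice (28–32 g), anesthetized with ketamine 145 mg/kg i.p.; right ear (about 1 cm2) given 80 μg croton oil in 15 μL acetone, with test substance co-applied in acetone; left ear left untreated. Controls received irritant only. 6 mm punches taken from both ears; edema = weight difference treated minus untreated; % inhibition vs controls. ID50 by graphic interpolation of log dose–effect curves; ANOVA with Dunnett's test.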

[2] = target: T1, Peroxisome proliferator-activated receptor gamma (Homo sapiens) (UniProt P37231); test: Activation of PPARgamma transfected in HEK293 cells at 10 uM after 18 hrs by firefly luciferase reporter gene-based luminescence assay; assay type: cell-based
T1 sequence (whole entry): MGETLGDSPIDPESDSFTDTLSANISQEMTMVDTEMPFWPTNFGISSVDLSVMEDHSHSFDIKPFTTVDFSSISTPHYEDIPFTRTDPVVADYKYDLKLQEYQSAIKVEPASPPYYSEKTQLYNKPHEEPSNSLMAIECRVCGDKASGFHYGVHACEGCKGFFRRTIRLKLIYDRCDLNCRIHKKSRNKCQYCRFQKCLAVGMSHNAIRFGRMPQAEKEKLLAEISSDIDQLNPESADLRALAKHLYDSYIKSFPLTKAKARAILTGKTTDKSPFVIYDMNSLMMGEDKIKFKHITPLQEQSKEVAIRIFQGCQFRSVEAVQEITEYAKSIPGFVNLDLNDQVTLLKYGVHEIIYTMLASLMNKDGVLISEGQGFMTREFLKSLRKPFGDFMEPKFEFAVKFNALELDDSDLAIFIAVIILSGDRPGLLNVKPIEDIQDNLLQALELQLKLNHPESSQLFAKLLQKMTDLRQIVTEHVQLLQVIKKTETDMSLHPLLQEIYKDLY

[3] = target: T2, Prostaglandin G/H synthase 1 (Ovis aries, UniProt P05979); test: Inhibition of ram seminal vesicle COX1 assessed as PGE2 production by enzyme immunoassay
T2 sequence (P05979 whole entry): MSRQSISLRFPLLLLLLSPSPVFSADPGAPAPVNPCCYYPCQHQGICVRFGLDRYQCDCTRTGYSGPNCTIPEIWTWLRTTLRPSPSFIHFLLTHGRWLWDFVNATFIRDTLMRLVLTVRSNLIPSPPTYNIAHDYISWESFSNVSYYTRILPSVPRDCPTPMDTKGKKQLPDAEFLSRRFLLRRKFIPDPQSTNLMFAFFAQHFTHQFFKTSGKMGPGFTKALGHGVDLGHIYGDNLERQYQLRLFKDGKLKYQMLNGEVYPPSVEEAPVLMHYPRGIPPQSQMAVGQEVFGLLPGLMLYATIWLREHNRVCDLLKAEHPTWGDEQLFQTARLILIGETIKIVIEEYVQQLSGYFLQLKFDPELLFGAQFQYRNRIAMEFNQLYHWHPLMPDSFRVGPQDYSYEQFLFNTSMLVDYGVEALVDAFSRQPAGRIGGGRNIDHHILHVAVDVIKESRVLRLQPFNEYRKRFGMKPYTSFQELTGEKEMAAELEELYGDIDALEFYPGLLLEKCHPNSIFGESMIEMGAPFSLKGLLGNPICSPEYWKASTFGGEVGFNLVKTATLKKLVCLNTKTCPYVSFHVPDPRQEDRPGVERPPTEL
How it was run: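 Purified PGHS-1 from ram seminal vesicles; PGE2 product measured by competitive EIA; samples in ethanol. IC50 from at least three concentrations, duplicates, at least three independent experiments, by nonlinear regression.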

[4] = target: T3, Inhibitor of nuclear factor kappa-B kinase subunit beta (Homo sapiens) (UniProt O14920); test: Inhibition of human IKK2 assessed as reduction in substrate phosphorylation at 10 uM by ELISA
T3 sequence (whole entry): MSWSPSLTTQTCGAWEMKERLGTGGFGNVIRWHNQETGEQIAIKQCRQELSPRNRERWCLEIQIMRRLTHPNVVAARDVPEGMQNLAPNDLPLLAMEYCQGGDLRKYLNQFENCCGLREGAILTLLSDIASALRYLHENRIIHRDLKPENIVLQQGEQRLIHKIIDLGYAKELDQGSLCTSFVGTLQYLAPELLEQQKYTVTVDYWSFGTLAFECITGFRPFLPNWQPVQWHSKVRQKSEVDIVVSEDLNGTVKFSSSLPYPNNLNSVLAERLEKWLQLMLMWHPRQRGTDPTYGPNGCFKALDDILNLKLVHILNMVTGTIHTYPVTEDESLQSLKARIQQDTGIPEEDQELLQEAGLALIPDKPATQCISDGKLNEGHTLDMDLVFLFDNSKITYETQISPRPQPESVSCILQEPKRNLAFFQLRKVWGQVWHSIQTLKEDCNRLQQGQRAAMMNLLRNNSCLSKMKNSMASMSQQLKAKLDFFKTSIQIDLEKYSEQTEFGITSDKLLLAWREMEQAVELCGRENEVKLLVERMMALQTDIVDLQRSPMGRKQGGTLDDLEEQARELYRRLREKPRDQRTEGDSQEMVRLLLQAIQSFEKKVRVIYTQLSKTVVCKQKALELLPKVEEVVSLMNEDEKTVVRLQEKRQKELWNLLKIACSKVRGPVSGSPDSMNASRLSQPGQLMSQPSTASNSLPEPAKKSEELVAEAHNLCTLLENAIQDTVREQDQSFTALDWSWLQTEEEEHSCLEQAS

[5] = Inhibition of NFkappaB activity transfected in HEK293 cells pretreated for 1 hr before 6 hrs of LPS challenge by luciferase reporter gene assay; details: Homo sapiens
[6] = system: Mus musculus; test: Antiinflammatory activity in CD1 mouse ear dermatitis model assessed as inhibition of Croton oil-induced ear edema at 0.30 umol administered topically per cm'2 of ear measured after induction of dermatitis relative to untreated control; assay type: functional; how it was run: as §1
[7] = system: Mus musculus; test: Antiinflammatory activity in CD1 mouse ear dermatitis model assessed as inhibition of Croton oil-induced ear edema at 1 umol administered topically per cm'2 of ear measured after induction of dermatitis relative to untreated control; assay type: functional; how it was run: as §1
[8] = system: Radical scavenging activity; test: Antioxidant activity assessed as DPPH free radical scavenging activity up to 100 uM after 30 mins by spectrophotometry; assay type: functional

| SMILES | inhibition (INH) [1] | Activity [2] | pIC50 [3] | inhibition [4] | pIC50 [5] | inhibition (INH) [6] | inhibition (INH) [7] | Activity [8] |
| --- | --- | --- | --- | --- | --- | --- | --- | --- |
| C/C=C/c1ccc2oc(-c3ccc(OC)cc3O)cc2c1 [RATANIAPHENOL I] | 9% | inactive | < 4.30 | inactive | 4.83 | 33% | 64% |  |
| C/C=C/c1ccc2oc(-c3ccc(O)cc3OC)cc2c1 [RATANIAPHENOL III] | 12% | inactive | 5.57 | inactive | < 4.70 | 35% | 70% |  |
| C/C=C/c1ccc2c(c1)[C@H](CO)[C@@H](c1ccc(O)cc1)O2 | 17% | inactive | < 4.30 | inactive |  | 36% | 75% | inactive |
| C/C=C/c1ccc2oc(-c3ccc(O)cc3O)cc2c1 | 15% | inactive | 5.42 | inactive |  | 29% | 64% |  |
| C/C=C/c1ccc2oc(-c3ccc(O)cc3)cc2c1 | 14% | inactive | 4.74 | inactive | 5.85 | 35% | 74% | inactive |
| COc1cc(O)ccc1-c1cc2cc(CCCO)ccc2o1 | 13% | inactive | < 4.30 | inactive |  | 32% | 75% |  |
| C[C@@H]1[C@H](C)[C@@H](c2ccc(O)cc2)O[C@H]1c1ccc(O)cc1 | 14% | inactive | < 4.30 | inactive | < 4.70 | 52% | 72% | inactive |
| C[C@@H]1[C@H](C)[C@@H](c2ccc(O)cc2)O[C@@H]1c1ccc(O)cc1 | 19% | inactive | < 4.30 | inactive |  | 39% | 67% | inactive |
| C/C=C/c1ccc2oc(-c3ccc(O)cc3)c(C)c2c1 [RATANIAPHENOL II] | 13% | inactive | 5.52 | inactive |  | 41% | 75% | inactive |
| C/C=C/c1ccc2c(c1)[C@@H](C)[C@H](c1ccc(O)cc1)O2 | 25% | inactive | < 4.30 | inactive | < 4.70 | 45% | 81% | inactive |
| COc1ccc(-c2cc3cc(CCCO)ccc3o2)c(O)c1 | 25% | inactive | < 4.30 | inactive | 5.23 | 50% | 67% |  |
